As a reminder, the inhibition is the share of the control response that was lost under treatment. High values mean a response far below the control, low ones a response near the control.

SMILES strings stand for the structures.

The subject of one test is MDA-MB-468. The experiment in a line: Cytotoxicity against human MDA-MB-468 cells assessed as growth inhibition at 10 uM after 48 hrs by SRB assay. Type of test: functional. The conditions noted are these: MDA-MB-468, 48 h, read-out: GI. In a few lines:
(§1)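 Single-dose NCI 60-cell screen at 10 µM with 48 h exposure and sulforhodamine B read-out. Values are percentage growth per cell line. A summary ratio counts cell lines with 0–50% growth over all cell lines tested.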
Background: In SRB staining, fixed cells bind dye roughly in proportion to their protein.

A further test relates to UACC-257. The experiment in a line: Cytotoxicity against human UACC257 cells assessed as growth inhibition at 10 uM after 48 hrs by SRB assay. In kind it is functional. Particulars: UACC-257, 48 h, read-out: GI. In a few lines: as §1
The test system of another test is NCI-H522. Kind of test: Cytotoxicity against human NCI-H522 cells assessed as growth inhibition at 10 uM after 48 hrs by SRB assay. Type of test: functional. The conditions noted are these: NCI-H522, 48 h, read-out: GI. The method, boiled down: as §1
A further test relates to UO-31. The experiment in a line: Cytotoxicity against human UO31 cells assessed as growth inhibition at 10 uM after 48 hrs by SRB assay. In kind it is functional. Particulars: UO-31, 48 h, read-out: GI. The method, boiled down: as §1
The test system of another test is HCC 2998. Kind of test: Cytotoxicity against human HCC2998 cells assessed as growth inhibition at 10 uM after 48 hrs by SRB assay. Type of test: functional. The conditions noted are these: HCC 2998, 48 h, read-out: GI. The method, boiled down:
as §1

For another test, the system named is KM12. The experiment in a line: Cytotoxicity against human KM12 cells assessed as growth inhibition at 10 uM after 48 hrs by SRB assay. In kind it is functional. The conditions noted are these: KM12, 48 h, read-out: GI. In a few lines: as §1
The next test relates to PC-3. Kind of test: Cytotoxicity against human PC3 cells assessed as growth inhibition at 10 uM after 48 hrs by SRB assay. Type of test: functional. Particulars: PC-3, 48 h, read-out: GI. The method, boiled down:
as §1

For a further test, the system named is NCI/ADR-RES. The experiment in a line: Cytotoxicity against human NCI/ADR-RES cells assessed as growth inhibition at 10 uM after 48 hrs by SRB assay. The conditions noted are these: read-out: GI. In kind it is functional. In a few lines: as §1
Another test has as its system HOP-62. Kind of test: Cytotoxicity against human HOP62 cells assessed as growth inhibition at 10 uM after 48 hrs by SRB assay. Type of test: functional. Particulars: HOP-62, 48 h, read-out: GI. The method, boiled down: as §1
A further test is filed under the species Ovis aries. Kind of test: Inhibition of sheep brain tubulin assembly at 100 uM by DAPI staining-based fluorescence assay. The method, boiled down: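 Tubulin from sheep brain, purified by two assembly–disassembly cycles, at about 2–3 mg/mL in 0.1 M MES, 0.5 mM MgCl2, 1 mM EGTA, 1 mM GTP, pH 6.6. Assembly followed by DAPI fluorescence at 37 °C. Single-point inhibition tested at 100 µM. IC50 is the concentration halving the assembly rate relative to no compound, mean of two experiments, with reference inhibitors run the same day.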

A further test relates to SR. Kind of test: Cytotoxicity against human SR cells assessed as growth inhibition at 10 uM after 48 hrs by SRB assay. The conditions noted are these: read-out: GI. Type of test: functional. In a few lines:
as §1

For the next test, the system named is SNB-75. Kind of test: Cytotoxicity against human SNB75 cells assessed as growth inhibition at 10 uM after 48 hrs by SRB assay. Type of test: functional. Particulars: SNB-75, 48 h, read-out: GI. In a few lines: as §1
The next test relates to SW-620. Kind of test: Cytotoxicity against human SW620 cells assessed as growth inhibition at 10 uM after 48 hrs by SRB assay. In kind it is functional. The conditions noted are these: SW-620, 48 h, read-out: GI. The method, boiled down:
as §1

Another test concerns K562. The experiment in a line: Cytotoxicity against human K562 cells assessed as growth inhibition at 10 uM after 48 hrs by SRB assay. In kind it is functional. The conditions noted are these: K562, 48 h, read-out: GI. The method, boiled down:
as §1

A further test has as its system MDA-MB-435. The experiment in a line: Cytotoxicity against human MDA-MB-435 cells assessed as growth inhibition at 10 uM after 48 hrs by SRB assay. Type of test: functional. Particulars: MDA-MB-435, 48 h, read-out: GI. In a few lines:
as §1

Another test deals with M14. The experiment in a line: Cytotoxicity against human M14 cells assessed as growth inhibition at 10 uM after 48 hrs by SRB assay. Type of test: functional. Particulars: M14, 48 h, read-out: GI. In a few lines: as §1
A further test has as its system MCF7. The experiment in a line: Cytotoxicity against human MCF7 cells assessed as growth inhibition at 10 uM after 48 hrs by SRB assay. Type of test: functional. The conditions noted are these: MCF7, 48 h, read-out: GI. In a few lines: as §1
The subject of the next test is HCT-15. The experiment in a line: Cytotoxicity against human HCT15 cells assessed as growth inhibition at 10 uM after 48 hrs by SRB assay. In kind it is functional. Particulars: HCT-15, 48 h, read-out: GI. The method, boiled down:
as §1

The next test relates to HL-60(TB). Kind of test: Cytotoxicity against human HL-60(TB) cells assessed as growth inhibition at 10 uM after 48 hrs by SRB assay. Type of test: functional. Particulars: HL-60, 48 h, read-out: GI. The method, boiled down: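 Single high dose of 10 µM in the NCI 60-cell disease-oriented human tumour panel, with 48 h exposure and sulforhodamine B read-out of percentage growth.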

For `COc1ccc(C(=O)c2cc(F)c(F)c(OC)c2F)c(OC)c1NC(C)=O`, the inhibition of growth at 10 µM in the test on MDA-MB-468 came out at 81%; in the test with UACC-257, 21%; with NCI-H522, 83%; with UO-31 it was 30%; in the test with HCC 2998, 31%; in the test on KM12, 57%. In addition, the inhibition of growth at 10 µM was 27% in the test with PC-3; 55% in the test with NCI/ADR-RES; 30% with HOP-62; 49% in the test with SR; 44% in the test on SNB-75; 37% with SW-620. The molecule also came in with an inhibition in the test listed under Ovis aries of 39%.

In the case of `COc1ccc(C(O)c2cc(F)c(F)c(OC)c2F)cc1O` (stereo not given), the inhibition of growth at 10 µM with NCI-H522 turned out to be 53%; with KM12, 26%; in the test with NCI/ADR-RES, 35%; in the test with K562, 41%; with SR, 33%. The inhibition in the test listed under Ovis aries was determined as 49%.

In the test filed under Ovis aries, `COc1cc(C(=O)c2cc(OC)c(O)c(OC)c2)c(OC)cc1F` registered an inhibition of 48%. Also, the inhibition of growth at 10 µM was 22% in the test on SR and 21% with MDA-MB-435.

For the molecule `COc1ccc(C(=O)c2ccc(OC)c(N)c2OC)cc1F`, the inhibition of growth at 10 µM in the test on MDA-MB-468 was found to be 81%; in the test on M14 it was 43%; with NCI-H522 it was 45%; with HCC 2998, 72%; in the test on KM12 it was 59%; in the test with MCF7, 52%. The inhibition of growth at 10 µM was 71% in the test with K562; 53% in the test with HCT-15; 61% with SR; 100% in the test with MDA-MB-435; 77% in the test on SW-620; 49% in the test on HL-60(TB). Besides, the inhibition in the test listed under Ovis aries came to 45%.

Values taken from ChEMBL document CHEMBL2384929, “Synthesis and biological evaluation of fluoro analogues of antimitotic phenstatin” (Bioorg Med Chem, 2013).
